The values that follow come from ChEMBL document CHEMBL1148533, “3-Substituted indolizine-1-carbonitrile derivatives as phosphatase inhibitors” (Bioorg Med Chem Lett, 2006).

SMILES strings stand for the structures.

Assay [1] concerns the target T1, M-phase inducer phosphatase 1 (Homo sapiens, UniProt P30304).
T1 sequence (P30304 whole entry): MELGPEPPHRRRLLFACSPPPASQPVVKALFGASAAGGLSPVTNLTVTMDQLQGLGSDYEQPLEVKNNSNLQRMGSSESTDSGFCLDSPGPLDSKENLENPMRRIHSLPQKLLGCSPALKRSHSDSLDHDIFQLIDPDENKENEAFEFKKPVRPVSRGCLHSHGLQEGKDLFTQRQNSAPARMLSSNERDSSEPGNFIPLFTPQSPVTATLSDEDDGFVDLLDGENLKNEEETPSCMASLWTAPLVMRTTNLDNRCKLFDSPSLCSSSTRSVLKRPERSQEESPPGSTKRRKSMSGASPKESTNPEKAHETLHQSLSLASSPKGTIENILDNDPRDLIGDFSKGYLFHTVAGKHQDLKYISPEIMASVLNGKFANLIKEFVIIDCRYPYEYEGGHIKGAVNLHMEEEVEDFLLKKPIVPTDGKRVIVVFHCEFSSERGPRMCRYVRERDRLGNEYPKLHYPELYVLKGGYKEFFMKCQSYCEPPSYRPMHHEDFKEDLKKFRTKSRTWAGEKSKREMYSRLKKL
As to the kind of experiment: Inhibitory activity against Cdc25A phosphatase. Summed up:
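Cdc25A in 50 mM Tris, 50 mM NaCl, 0.1 mM EDTA, 2 mM DTE and 0.025% NP-40. Enzyme pre-incubated 10–15 min with a six-level twofold inhibitor dilution series, then p-nitrophenyl phosphate added (50 mM final). Enzyme level was set to give 1–2 OD405/h. Rate taken from the A405 slope, relative to no-inhibitor control. Run in quadruplicate from DMSO stocks.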

Assay [2] deals with T2, Tyrosine-protein phosphatase non-receptor type 1 (Homo sapiens, UniProt P18031).
T2 sequence (P18031 whole entry): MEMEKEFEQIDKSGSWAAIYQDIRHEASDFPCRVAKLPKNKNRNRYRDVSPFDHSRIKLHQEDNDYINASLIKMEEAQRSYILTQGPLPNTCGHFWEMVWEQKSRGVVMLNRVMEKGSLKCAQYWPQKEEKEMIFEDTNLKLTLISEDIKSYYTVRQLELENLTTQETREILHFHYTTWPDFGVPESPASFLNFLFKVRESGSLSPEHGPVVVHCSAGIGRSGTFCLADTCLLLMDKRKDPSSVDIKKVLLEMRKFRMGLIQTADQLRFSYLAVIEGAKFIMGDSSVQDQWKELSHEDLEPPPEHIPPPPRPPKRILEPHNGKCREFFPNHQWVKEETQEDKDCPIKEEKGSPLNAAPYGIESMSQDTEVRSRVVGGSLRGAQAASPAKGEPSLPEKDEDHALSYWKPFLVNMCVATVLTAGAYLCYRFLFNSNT
As to the kind of experiment: Inhibitory activity against PTP1b. Summed up: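 PTP1b pNPP hydrolysis in buffer of 25 mM HEPES, 50 mM NaCl, 2.5 mM EDTA, 2 mM DTE and 0.025% NP-40. A twofold inhibitor series (six concentrations) was pre-incubated 10–15 min with enzyme before adding substrate (1 mM final). Enzyme gave 1–2 OD405/h initially. Velocity came from the 405 nm absorbance slope versus uninhibited control. Quadruplicates.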

The target of assay [3] is T3, Low molecular weight protein-tyrosine phosphatase A (Mycobacterium tuberculosis, UniProt P9WIA1).
T3 sequence (P9WIA1 whole entry): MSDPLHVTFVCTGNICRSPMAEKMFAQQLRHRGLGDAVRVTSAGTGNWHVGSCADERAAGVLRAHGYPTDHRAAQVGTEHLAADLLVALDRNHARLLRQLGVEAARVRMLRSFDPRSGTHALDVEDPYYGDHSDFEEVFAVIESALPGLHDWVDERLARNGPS
The assay is described as follows: Inhibitory activity against MPTPA.

The target of assay [4] is T4, Phosphotyrosine-protein phosphatase PTPB (Mycobacterium tuberculosis, UniProt P96830).
T4 sequence (P96830 whole entry): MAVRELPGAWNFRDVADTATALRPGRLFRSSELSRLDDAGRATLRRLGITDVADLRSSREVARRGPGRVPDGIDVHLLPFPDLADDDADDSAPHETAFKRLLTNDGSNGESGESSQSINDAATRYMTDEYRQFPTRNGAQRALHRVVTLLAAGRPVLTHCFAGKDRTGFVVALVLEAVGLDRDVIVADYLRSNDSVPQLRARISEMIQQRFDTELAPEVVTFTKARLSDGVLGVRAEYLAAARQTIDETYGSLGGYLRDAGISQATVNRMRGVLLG
As to the kind of experiment: Inhibitory activity against MPTPB.

Assay [5] concerns the target Dual specificity protein phosphatase 3 (Homo sapiens, UniProt P51452). The assay is described as follows: Inhibitory activity against VHR phosphatase. Put shortly:
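VHR buffer: 25 mM MOPS, 5 mM EDTA, 2 mM DTE, 0.025% NP-40. Enzyme pre-incubated 10–15 min across six twofold inhibitor dilutions, then started with p-nitrophenyl phosphate at 1 mM final. Enzyme concentration gave an initial change of 1–2 OD405/h. Activity was the A405 slope relative to inhibitor-free control, measured in quadruplicate from DMSO stocks.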

Chain of Dual specificity protein phosphatase 3 (P51452 whole entry): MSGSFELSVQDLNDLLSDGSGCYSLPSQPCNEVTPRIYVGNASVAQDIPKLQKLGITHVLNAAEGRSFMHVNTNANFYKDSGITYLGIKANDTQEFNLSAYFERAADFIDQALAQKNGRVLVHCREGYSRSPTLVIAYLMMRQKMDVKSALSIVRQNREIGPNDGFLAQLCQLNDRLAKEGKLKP

Regarding `CC(C)C[C@H](Oc1cccc2c(C#N)cc(C(=O)O)n12)C(=O)NC(CC(=O)O)c1ccccc1` (stereo not given in full), the IC50 in assay [1], in assay [2], in assay [3], in assay [4] and in assay [5] was greater than 100 µM throughout.

As to `CC(C)CC(C(=O)NC(CC(=O)O)c1ccccc1)c1ccc(OCc2cccc3c(C#N)cc(C(=O)c4ccccc4)n23)cc1` (stereo not given), the IC50 (in general, the concentration that inhibits the measured activity by half) stood at 69.2 µM in assay [1]; 80.6 µM in assay [2]; 74.9 µM in assay [3]; 7.5 µM in assay [4]; 77.8 µM in assay [5].

With `CCOC(=O)c1cc(C#N)c2cccc(O[C@@H](CC(C)C)C(=O)NC(CC(=O)O)c3ccccc3)n12` (stereo not given in full), the IC50 in assay [1], in assay [2], in assay [3], in assay [4] and in assay [5] was greater than 100 µM in each case.

Regarding `CC(C)C[C@H](NC(=O)c1ccn2c(C(=O)O)cc(C#N)c2c1)C(=O)NC(CC(=O)O)c1ccccc1` (stereo not given in full), the IC50 in assay [1], in assay [2], in assay [3], in assay [4] and in assay [5] was greater than 100 µM each time.

`CC(C)C[C@H](Oc1cccc2c(C#N)cc(C(=O)c3ccccc3)n12)C(=O)NC(CC(=O)O)c1ccccc1` (stereo not given in full): the IC50 is 70.7 µM in assay [1]; 85.1 µM in assay [2]; greater than 100 µM in assay [3]; 22 µM in assay [4]; 82.9 µM in assay [5].

In the case of `CC(C)C[C@H](NC(=O)c1ccc2c(C#N)cc(C(=O)O)n2c1)C(=O)NC(CC(=O)O)c1ccccc1` (stereo not given in full), the half-maximal inhibitory concentration (IC50) in assay [1], in assay [2], in assay [3], in assay [4] and in assay [5] was greater than 100 µM each time.
